Fewer inactive variants are shown than the library holds.
B1: tRNA (parent)
chain: CUCUCGGUAGCCAAGUUGGUUUAAGGCGCAAGACUUUAAUUUAUCACUACGAAAUCUUGAGAUCGGGCGUUCGACUCGCCCCCGGGAGAUUUUUUCCUCGAGCAA

Variants of: B1
Test: nonsense suppression (GFP-seq) (ratio to wild type); higher = more function; SUP4oc tRNA, yeast GFP reporter sort-seq
Method in brief: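 Nonsense suppression (GFPSEQ) is the median GFP/RFP ratio of each sorting bin, weighted by the variant's estimated share of cells in that bin and expressed relative to the unmutated parent tRNA. Yeast strains carried genome-integrated variants of an ochre-suppressor tRNA from a library with ~3% random mutations, plus a galactose-driven GFP ochre reporter and RFP, and were grown in raffinose/galactose medium containing 80 mg/L adenine. Cells were sorted into GFP/RFP bins, each bin was Illumina-sequenced (phred ≥30), and variants were kept only with ≥100 reads and ≥30 cells.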

Variant | nonsense suppression
C1U A13C A30C C77U A89C | ≤ 0.026
C3A G66C | ≤ 0.026
U2G A33C A60U G73C | ≤ 0.026
U2C A30U A31G A62G G67A G86C | ≤ 0.026
C1A U4G C27U | ≤ 0.026
C1G C29A C34U | ≤ 0.026
C3G C77A | ≤ 0.026
U2C C12G A24C A62U C79A | ≤ 0.026
U2G A23G G66A | ≤ 0.026
C3A U4C | 0.191
C1U G66U G86A | ≤ 0.026
C1U U63C | ≤ 0.026
C1G A33G U55C U71G G78C | ≤ 0.026
C3A A13U | 0.0379
C3A A13C | 0.0261
C3A U57A C80U A89U | ≤ 0.026
U2C A60C | 0.0359
U2C A60U | 0.194
U2G C12A | ≤ 0.026
U2A U55C | 0.0451
C1G C3G G25A C27U | ≤ 0.026
C3G A31C C68G C77U | ≤ 0.026
C3G A13U | 0.0541
C3U A13U | 0.194

Variant | nonsense suppression
C3U A13C | 0.184
C3U G26C G28A | ≤ 0.026
U2C C75U | 0.206
C1U U35A C77A G84U | ≤ 0.026
C1U U17C C81G | ≤ 0.026
C1U G6C G10U U58C | ≤ 0.026
U2C A23G | 0.0274
U2G C77G | ≤ 0.026
U2G C77U | ≤ 0.026
C1U U2G G18U | ≤ 0.026
U2C A23G A62C G67A | ≤ 0.026
U2C G88A | ≤ 0.026
C3G U16G G66A | ≤ 0.026
U2A C12A | ≤ 0.026
C1U U4G C5U A31G C81A | ≤ 0.026
C1G A54G U63G U70G | ≤ 0.026
C3U G10A | 0.0262
C3U G61C | 0.164
C3U G61A | 0.198
C3G A23G C27U C81A C83A G86A | ≤ 0.026
C1U G18A U21G C27U | ≤ 0.026
U2A U4G | 0.203
U2A U4A | 0.0323
C1U U2C A54C G61U U76A | ≤ 0.026

Variant | nonsense suppression
C3G C27U U57C G59A G61A | ≤ 0.026
U2C G28U | ≤ 0.026
U2G U20A U63C U76C | ≤ 0.026
C1U G26A | ≤ 0.026
C3A G28U G65C | ≤ 0.026
U2C A13U C72A | ≤ 0.026
U2G G6C A89C | ≤ 0.026
C3G C56G | ≤ 0.026
U2A U4C U16C | 0.0971
C1G G10C C29U C34G A89G | ≤ 0.026
C1G G61A U76C | 0.0371
C1U G15C G26C | ≤ 0.026
C1U G19U G28C U57C G84A | ≤ 0.026
U2A A60G | 0.0755
U2C C12G | ≤ 0.026
C1U G18A | ≤ 0.026
C3U A13U C34G | ≤ 0.026
C1A U8A U55C A89U | ≤ 0.026
C3U C77G | 0.0323
C1U U2G U20G C29A | ≤ 0.026
C3U A9U A30G A54U G67A | ≤ 0.026
C1G G6U G66U G73U | ≤ 0.026
U2A C81U | 0.0376
C1G U55C | 0.0398

Variant | nonsense suppression
U2C G32A A54G | ≤ 0.026
C1A U2A U35C U70A | ≤ 0.026
C3A A23G G25U C72A | ≤ 0.026
U2G A13U | 0.0638
C3A U20A G28A | ≤ 0.026
C1G G25A U35C | ≤ 0.026
U2C A9C C75A | 0.038
U2G G6C G18A G67C G86A A87U | ≤ 0.026
U2G G6C G18A G67C G86A A87G | ≤ 0.026
U2C C5A | ≤ 0.026
U2C C5G | ≤ 0.026
C1U C3G G86A | ≤ 0.026
U2G C11U U55G A60U C82G G86C G88U | ≤ 0.026
C1G G73A | 0.0631
C3A C12G G18U U20G G61U U70G C75G | ≤ 0.026
U2A U63C G84U | ≤ 0.026
C3A C5G U57C U70A C80A | ≤ 0.026
C3G A14U G18U | ≤ 0.026
C3A U35A | ≤ 0.026
C3A U35C | ≤ 0.026
C3A U35G | ≤ 0.026
C1G A87G | ≤ 0.026
C3U A33U | 0.027
U2C U4C | 1.01

Variant | nonsense suppression
U2C U4G | 0.0326
U2G G10C G15U C29U A31U | ≤ 0.026
C1U U71G | ≤ 0.026
C1U A9U A13C C64U | ≤ 0.026
U2C U20C A24U | ≤ 0.026
C1U C12G | 0.327
C1U C12U | ≤ 0.026
C1U C12A | ≤ 0.026
C3A C29G A60C C81G | ≤ 0.026
C1G U16A | 0.777
C1G C64A | ≤ 0.026
C3U A9G | 0.195
U2A G86A | ≤ 0.026
C1U U4A | 0.0473
C3A U58G U76A | ≤ 0.026
C1U G26A U57C | ≤ 0.026
U2A C27U | 0.0357
C1U G69C G73C | ≤ 0.026
C3U C12U C82G | ≤ 0.026
C1U G7C G69C G85C | ≤ 0.026
U2C C68U A87G | 1.13
C1G C5G A31C G73A | ≤ 0.026
C1U G85C A89C | ≤ 0.026
C3U A60U | 0.55

Variant | nonsense suppression
C1U A54U G88A | 0.209
C1G U8C U55G G69C | ≤ 0.026
C3G A74G | ≤ 0.026
C3A G28A G73A A74G | ≤ 0.026
U2A G32U C34U | ≤ 0.026
U2A A31C A62C G78U A87U | ≤ 0.026
U2A C80U | 0.0354
U2C A14U U57C | ≤ 0.026
C1G U8G U63C G73U | ≤ 0.026
U2G G78U | 0.0774
C3U A30G C34U | ≤ 0.026
U2C U55A | ≤ 0.026
C3A A23C G26A U58A G78C | ≤ 0.026
U2C G78A | 0.0386
C1G U58C A62U G78U | ≤ 0.026
C1G U20C | 0.0266
U2C C79G | ≤ 0.026
C1U U17G | ≤ 0.026
C3G U20G G69A U70C | ≤ 0.026
C3G A24C A31C | ≤ 0.026
C3A A9G C64G | ≤ 0.026
C3G U55C | 0.152
U2A C3G C27G C29G A33U | ≤ 0.026
U2A C68U | 0.18

Variant | nonsense suppression
C3A C29U A87G | ≤ 0.026
U2C A89U | ≤ 0.026
U2A U4G G18A | ≤ 0.026
C1A G85U | 0.03
C3U | 0.739
U2C U16G | 0.168
C3A C72A | ≤ 0.026
C3A A89G | ≤ 0.026
C3G G65C C79U | ≤ 0.026
C3A G15U G25A | ≤ 0.026
C1G G25A G65A C83G | ≤ 0.026
C3G G7A C56G C79G | 0.783
U2C U57A | 0.0292
C3U C34U | ≤ 0.026
C1U C56A U76C | ≤ 0.026
U2A C34U | ≤ 0.026
C1U A9G | 0.0262
U2G A9U | 0.0677
C3A G67U | ≤ 0.026
U2G U16G U22G A23U | ≤ 0.026
U2C C3U C12U G15A | ≤ 0.026
C3U C81U | 0.0941
U2G C27U A30G C79U C83A | ≤ 0.026
